Data as given in ChEMBL document CHEMBL2040741, “Hyaladione, an S-methyl cyclohexadiene-dione from Hyalangium minutum” (J Nat Prod, 2012).
≈ marks a conversion by molar mass, not a printed value.

What was measured:
[1] = test system: MCF7; assay: Cytotoxicity against human MCF7 cells after 5 days by MTT assay; assay type: functional, cell-based; settings: MCF7, 120 h
[2] = Cytotoxicity against human KB-3-1 cells after 5 days by MTT assay; assay type: functional, cell-based; settings: KB 3-1, 120 h
[3] = test system: L929; assay: Cytotoxicity against mouse L929 cells after 5 days by MTT assay; assay type: functional, cell-based; settings: L929, 120 h
[4] = test system: HUVEC; assay: Cytotoxicity against human HUVEC cells after 5 days by MTT assay; assay type: cell-based; settings: 120 h
[5] = test system: Micrococcus luteus; assay: Antimicrobial activity against Micrococcus luteus after 24 to 48 hrs by serial dilution technique; assay type: functional
[6] = test system: Staphylococcus aureus; assay: Antimicrobial activity against methicillin-resistant Staphylococcus aureus after 24 to 48 hrs by serial dilution technique; assay type: functional
[7] = test system: Escherichia coli; assay: Antimicrobial activity against Escherichia coli after 24 to 48 hrs by serial dilution technique; assay type: functional
[8] = Antimicrobial activity against Nocardia flava after 24 to 48 hrs by serial dilution technique; assay type: functional
[9] = test system: Chromobacterium violaceum; assay: Antimicrobial activity against Chromobacterium violaceum after 24 to 48 hrs by serial dilution technique; assay type: functional
[10] = test system: Pseudomonas aeruginosa; assay: Antimicrobial activity against Pseudomonas aeruginosa after 24 to 48 hrs by serial dilution technique; assay type: functional
[11] = test system: Mucor hiemalis; assay: Antimicrobial activity against Mucor hiemalis after 24 to 48 hrs by serial dilution technique; assay type: functional
Summary of the method: (§1)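 MIC by twofold (1:1) serial dilution in 96-well plates. Medium was MYC (1.0% glucose, 1.0% phytone peptone, 50 mM HEPES, pH 7.0), used for yeasts and fungi.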

[12] = test system: Schizosaccharomyces pombe; assay: Antimicrobial activity against Schizosaccharomyces pombe after 24 to 48 hrs by serial dilution technique; assay type: functional; summary of the method: as §1
[13] = test system: Rhodotorula glutinis; assay: Antimicrobial activity against Rhodotorula glutinis after 24 to 48 hrs by serial dilution technique; assay type: functional; summary of the method: as §1
[14] = test system: Wickerhamomyces anomalus; assay: Antimicrobial activity against Pichia anamola after 24 to 48 hrs by serial dilution technique; assay type: functional; summary of the method: as §1
[15] = test system: Candida albicans; assay: Antimicrobial activity against Candida albicans after 24 to 48 hrs by serial dilution technique; assay type: functional; summary of the method: as §1

Compound | IC50 [1] [µM] | IC50 [2] [µM] | IC50 [3] [µM] | IC50 [4] [µM] | MIC [5] [µg/mL] | MIC [6] [µg/mL] | MIC [7] [µg/mL] | MIC [8] [µg/mL] | MIC [9] [µg/mL] | MIC [10] [µg/mL] | MIC [11] [µg/mL] | MIC [12] [µg/mL] | MIC [13] [µg/mL] | MIC ([14]; Hansenula anomala) [µg/mL] | MIC [15] [µg/mL] | MIC [14] [µg/mL]
CSC1=CC(=O)C(N)=C(Cl)C1=O [HYALADIONE] | 1.23 | 3.93 | 1.47 | 2.21 | 3.3 (≈ 16.2 µM) | 0.83 (≈ 4.08 µM) | 33.3 (≈ 164 µM) | 3.3 (≈ 16.2 µM) | 2.1 (≈ 10.3 µM) | 8.5 (≈ 41.7 µM) | 16.5 (≈ 81 µM) | > 33.3 | 1.7 (≈ 8.35 µM) | 33.3 (≈ 164 µM) | > 33.3 | –
CN(C)[C@@H]1C(O)=C(C(N)=O)C(=O)[C@@]2(O)C(O)=C3C(=O)c4c(O)cccc4[C@@](C)(O)[C@H]3[C@H](O)[C@@H]12.Cl [OXYTETRACYCLINE HYDROCHLORIDE] | – | – | – | – | 0.104 | 0.104 | 0.83 | 1.67 | 0.21 | – | – | – | – | – | – | –
NYSTATIN | – | – | – | – | – | – | – | – | – | – | 1.67 | 1.67 | 0.42 | – | 1.67 | 1.67
